Measured values from ChEMBL document CHEMBL1138265, “In vivo anti-Chagas vinylthio-, vinylsulfinyl-, and vinylsulfonylbenzofuroxan derivatives” (J Med Chem, 2007).
Calls of active or inactive are those of the source. The calls are words filed in the database; no cut-off is given here.

How the values were obtained:
Trypanosoma cruzi [1] = assay: Antitrypanosomal activity against Trypanosoma cruzi CL Brener; format: functional, organism-based
Outline: (§1)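 Epimastigotes from 5-day stationary culture inoculated at 1 × 10^6 cells/mL into medium with compound added from DMSO stock (final DMSO ≤0.4%; control 0.4% DMSO, no compound). Growth followed by A600; % inhibition from day 0 and day 5 absorbance versus control. IC50 = concentration reducing the day-5 absorbance ratio to 50%. Single-dose screen at 25 µM. Means of three experiments.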

[2] = Selectivity index, ratio of IC50 for human THP1 cells to IC50 for Trypanosoma cruzi Y; format: functional, THP-1
[3] = molecular target: Trypanothione reductase (Trypanosoma cruzi) (UniProt P28593); assay: Inhibition of Trypanosoma cruzi trypanothione reductase assessed as volume activity per min at 100 uM after 1 hr
Trypanothione reductase (Trypanosoma cruzi), sequence (P28593 whole entry, looked up): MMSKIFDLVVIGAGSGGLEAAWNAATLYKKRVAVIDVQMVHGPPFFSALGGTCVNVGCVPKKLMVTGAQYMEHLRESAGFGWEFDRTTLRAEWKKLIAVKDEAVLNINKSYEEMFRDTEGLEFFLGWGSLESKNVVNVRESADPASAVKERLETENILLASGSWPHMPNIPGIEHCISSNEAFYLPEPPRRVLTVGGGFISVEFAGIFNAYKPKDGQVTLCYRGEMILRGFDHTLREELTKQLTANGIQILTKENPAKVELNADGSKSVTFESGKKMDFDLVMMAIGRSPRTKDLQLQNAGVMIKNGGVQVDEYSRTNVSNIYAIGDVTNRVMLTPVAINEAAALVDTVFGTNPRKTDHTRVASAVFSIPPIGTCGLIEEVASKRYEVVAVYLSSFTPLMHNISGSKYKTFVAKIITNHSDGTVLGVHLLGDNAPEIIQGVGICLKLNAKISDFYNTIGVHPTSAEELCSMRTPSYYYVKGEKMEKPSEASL
Outline: (§2)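 Time-dependent inactivation: 170 mU recombinant TR incubated at 25 °C in 40 mM HEPES, 1 mM EDTA, pH 7.5 with 100 µM inhibitor, with or without 160 µM NADPH, for 0-24 h. Aliquots diluted 200-fold and residual activity measured in the standard NADPH/TS2 assay at 340 nm. Controls: TR plus NADPH with DMSO, and TR plus inhibitor.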

THP-1 = assay: Cytotoxicity against human THP1 cells after 48 hrs; format: cell-based; conditions: THP-1, 48 h
Outline: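 THP-1 human macrophages in RPMI 1640 with 20% heat-inactivated FCS, left to attach 48 h at 37 °C, 5% CO2. Exposed to compounds at 25-1000 µM for 48 h, washed, then MTT 0.4 mg/mL for 3 h. Formazan dissolved in DMSO and read at OD595; % cytotoxicity corrected for compound-in-medium blanks. Triplicates per concentration, six growth controls; mean of two experiments.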

[4] = molecular target: Cruzipain (Trypanosoma cruzi) (UniProt P25779); assay: Inhibition of Trypanosoma cruzi Tulahuen 2 cruzipain at 50 uM
Cruzipain (Trypanosoma cruzi), sequence (P25779 123-467 limits assumed): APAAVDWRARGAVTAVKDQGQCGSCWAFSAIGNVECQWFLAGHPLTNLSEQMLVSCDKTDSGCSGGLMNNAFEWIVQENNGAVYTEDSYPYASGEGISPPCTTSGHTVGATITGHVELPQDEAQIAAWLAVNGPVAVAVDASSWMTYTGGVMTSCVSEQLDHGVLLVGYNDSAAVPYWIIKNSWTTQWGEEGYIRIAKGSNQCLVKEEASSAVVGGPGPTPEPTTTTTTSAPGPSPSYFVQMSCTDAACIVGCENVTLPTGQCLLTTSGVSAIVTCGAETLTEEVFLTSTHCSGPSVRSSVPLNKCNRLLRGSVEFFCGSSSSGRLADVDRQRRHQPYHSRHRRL
Outline: (§3)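 Cruzipain purified from Tulahuen 2 epimastigotes by ConA-Sepharose affinity chromatography. Assayed in 50 mM Tris-acetate pH 8.0 with 0.3 mM Bz-Pro-Phe-Arg-pNA and 10 mM β-mercaptoethanol, A410 followed at 30 °C. Inhibitors added in DMSO, controls with matching DMSO, E-64 as reference. Tested at 10-100 µM; means of at least two measurements.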

Trypanosoma cruzi [5] = assay: Effect on oxygen uptake in Trypanosoma cruzi Tulahuen 2 assessed as increase in oxygen consumption at 200 uM; format: functional, organism-based
Outline: (§4)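 Tulahuen 2 epimastigotes grown 5 days, washed, resuspended in phosphate-saline buffer pH 7.4 with 5.5 mM glucose at 0.2 mg protein/mL (40 × 10^6 parasites/mL). O2 consumption measured by Clark electrode at 28 °C, compound 200 µM final in DMSO; control with 0.1% DMSO. Cyanide-insensitive respiration measured after 20 mM KCN.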

[6] = molecular target: Cruzipain (Trypanosoma cruzi) (UniProt P25779); assay: Inhibition of Trypanosoma cruzi Tulahuen 2 cruzipain at 10 uM; outline: as §3
[7] = molecular target: Trypanothione reductase (Trypanosoma cruzi) (UniProt P28593); assay: Inhibition of Trypanosoma cruzi trypanothione reductase assessed as volume activity per min at 100 uM in presence of NADPH; outline: as §2
Trypanosoma cruzi [8] = assay: Antitrypanosomal activity against Trypanosoma cruzi Tulahuen 2 infected Swiss mouse model of Chagas disease at 60 mg/kg, po after 35 days post infection
Trypanosoma cruzi [9] = assay: Antitrypanosomal activity against Trypanosoma cruzi Tulahuen 2; format: functional, organism-based; outline: as §1
Trypanosoma cruzi [10] = assay: Effect on oxygen uptake in Trypanosoma cruzi Tulahuen 2 at 200 uM; format: functional, organism-based; outline: as §4
Mus musculus = assay: Toxicity in Trypanosoma cruzi Tulahuen 2 infected Swiss mouse model of Chagas disease at 60 mg/kg, po; conditions: in vivo
Trypanosoma cruzi [11] = assay: Antitrypanosomal activity against Trypanosoma cruzi Y; format: functional, organism-based; outline: as §1
Cruzipain [12] = molecular target: T1, Cruzipain (Trypanosoma cruzi, UniProt P25779); assay: Inhibition of Trypanosoma cruzi Tulahuen 2 cruzipain; outline: as §3
T1 sequence (P25779 whole entry): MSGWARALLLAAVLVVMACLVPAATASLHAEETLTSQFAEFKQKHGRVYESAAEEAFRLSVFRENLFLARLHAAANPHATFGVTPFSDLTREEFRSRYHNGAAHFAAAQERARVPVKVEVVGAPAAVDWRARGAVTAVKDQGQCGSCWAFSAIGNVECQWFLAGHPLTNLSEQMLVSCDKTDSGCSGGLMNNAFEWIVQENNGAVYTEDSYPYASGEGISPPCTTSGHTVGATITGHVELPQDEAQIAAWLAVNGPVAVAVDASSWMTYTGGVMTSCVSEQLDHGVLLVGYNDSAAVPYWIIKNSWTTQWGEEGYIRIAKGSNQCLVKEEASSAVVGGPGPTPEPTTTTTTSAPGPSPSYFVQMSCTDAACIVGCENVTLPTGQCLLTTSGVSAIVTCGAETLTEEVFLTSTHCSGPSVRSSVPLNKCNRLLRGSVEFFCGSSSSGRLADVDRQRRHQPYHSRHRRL

Cruzipain [13] = molecular target: T1, Cruzipain; assay: Binding affinity to Trypanosoma cruzi Tulahuen 2 cruzipain
[14] = molecular target: Cruzipain (Trypanosoma cruzi) (UniProt P25779); assay: Inhibition of Trypanosoma cruzi Tulahuen 2 cruzipain at 20 uM; outline: as §3
[15] = molecular target: Trypanothione reductase (Trypanosoma cruzi) (UniProt P28593); assay: Inhibition of Trypanosoma cruzi trypanothione reductase assessed as volume activity per min at 100 uM in presence of NADPH after 1 hr; outline: as §2
[16] = molecular target: Cruzipain (Trypanosoma cruzi) (UniProt P25779); assay: Inhibition of Trypanosoma cruzi Tulahuen 2 cruzipain at 100 uM; outline: as §3
Trypanosoma cruzi [17] = assay: Antitrypanosomal activity against Trypanosoma cruzi Tulahuen 2 infected Swiss mouse model of Chagas disease at 60 mg/kg, po after 41 days post infection
[18] = Selectivity index, ratio of IC50 for human THP1 cells to IC50 for Trypanosoma cruzi Tulahuen 2; format: functional, THP-1
[19] = Selectivity index, ratio of IC50 for human THP1 cells to IC50 for Trypanosoma cruzi CL Brener; format: functional, THP-1
[20] = molecular target: Trypanothione reductase (Trypanosoma cruzi) (UniProt P28593); assay: Inhibition of Trypanosoma cruzi trypanothione reductase assessed as volume activity per minute at 100 uM
[21] = molecular target: Trypanothione reductase (Trypanosoma cruzi) (UniProt P28593); assay: Inhibition of Trypanosoma cruzi trypanothione reductase assessed as volume activity per min at 100 uM in presence of NADPH after 4 hrs; outline: as §2
[22] = molecular target: Trypanothione reductase (Trypanosoma cruzi) (UniProt P28593); assay: Inhibition of Trypanosoma cruzi trypanothione reductase assessed as volume activity per min at 100 uM after 24 hrs; outline: as §2
[23] = molecular target: Trypanothione reductase (Trypanosoma cruzi) (UniProt P28593); assay: Inhibition of Trypanosoma cruzi trypanothione reductase assessed as volume activity per min at 100 uM after 3 hrs; outline: as §2
[24] = molecular target: Trypanothione reductase (Trypanosoma cruzi) (UniProt P28593); assay: Inhibition of Trypanosoma cruzi trypanothione reductase assessed as volume activity per min at 100 uM in presence of NADPH after 24 hrs; outline: as §2
[25] = molecular target: Trypanothione reductase (Trypanosoma cruzi) (UniProt P28593); assay: Inhibition of Trypanosoma cruzi trypanothione reductase assessed as volume activity per min at 100 uM after 4 hrs; outline: as §2

SMILES	IC50 (Trypanosoma cruzi [1]) [µM]	Ratio IC50 [2]	deltaA [3]	IC50 (THP-1) [µM]	inhibition [4] [%]	inhibition [6] [%]	deltaA [7]	Activity (Trypanosoma cruzi [8])	IC50 (Trypanosoma cruzi [9]) [µM]	Activity (Mus musculus)	IC50 (Trypanosoma cruzi [11]) [µM]	inhibition [14] [%]	deltaA [15]	inhibition [16] [%]	Activity (Trypanosoma cruzi [17])	Ratio IC50 [18]	Ratio IC50 [19]	deltaA [20]	also measured
O=S(=O)(/C=C\c1ccc2c(c1)no[n+]2[O-])c1ccccc1	6.1	51.9	0.102	109	24	2	0.097	Active	1.1	Non-toxic	2.1	3	0.084	19	Active	99.1	17.9	0.104	Activity (Trypanosoma cruzi [5]): inactive; Activity (Trypanosoma cruzi [10]): inactive; IC50 (Cruzipain [12]): > 50 µM; Kd (Cruzipain [13]): 1100 µM; deltaA [21]: 0.088
[O-][n+]1onc2cc(/C=C\[S+]([O-])c3ccccc3)ccc21 (stereo not given)	5	70	0.107	105	8	0	0.107	Active	0.7	Non-toxic	1.5	23	0.107	3	Active	150	21	0.101	deltaA [22]: 0.108; deltaA [23]: 0.09; deltaA [24]: 0.081
O=S(=O)(CCO)Cc1ccc2c(c1)no[n+]2[O-]	–	–	–	300	–	–	–	–	> 25	–	–	–	–	–	–	<12	–	–	–
[O-][n+]1onc2cc(/C=C/c3ccccc3)ccc21	7.5	17.7	–	110	43	12	–	–	10.8	–	6.2	0	–	22	–	10.2	14.7	–	–
[O-][n+]1onc2cc(/C=C\Sc3ccccc3)ccc21	3.5	–	–	–	–	–	–	Active	3.8	Non-toxic	10	–	–	–	Active	–	–	–	–
C=CS(=O)(=O)Cc1ccc2c(c1)no[n+]2[O-]	9.1	22.3	–	274	–	–	–	–	14.6	–	12.3	–	–	–	–	18.8	30.1	–	–
O=S(=O)(/C=C/c1ccc2c(c1)no[n+]2[O-])c1ccccc1	7.6	81.8	0.11	409	35	0	0.101	Active	1.6	Non-toxic	5	0	0.099	0	Active	255.6	53.8	0.102	Activity (Trypanosoma cruzi [5]): inactive; Activity (Trypanosoma cruzi [10]): inactive; deltaA [25]: 0.106; IC50 (Cruzipain [12]): > 50 µM; Kd (Cruzipain [13]): 500 µM; deltaA [21]: 0.098
